How the values were obtained:
Mus musculus [1] = experiment: Biodistribution was studied by injecting intravenously into C57B1/6 mice bearing subcutaneously transplanted B16 kidney after 6 hr.; type: ADME, organism-based; conditions: in vivo, iv
Mus musculus [2] = experiment: Biodistribution was studied by injecting intravenously into C57B1/6 mice bearing subcutaneously transplanted B16 muscle after 6 hr.; type: ADME, organism-based, Muscle tissue; conditions: in vivo, iv
Mus musculus [3] = experiment: Biodistribution was studied by injecting intravenously into C57B1/6 mice bearing subcutaneously transplanted B16 liver after 1 hr.; type: ADME, organism-based; conditions: in vivo, iv
Mus musculus [4] = experiment: Biodistribution was studied by injecting intravenously into C57B1/6 mice bearing subcutaneously transplanted B16 brain after 6 hr.; type: ADME, organism-based; conditions: in vivo, iv
Mus musculus [5] = experiment: Biodistribution was studied by injecting intravenously into C57B1/6 mice bearing subcutaneously transplanted B16 blood after 1 hr.; type: ADME, organism-based; conditions: in vivo, iv
Mus musculus [6] = experiment: Biodistribution was studied by injecting intravenously into C57B1/6 mice bearing subcutaneously transplanted B16 liver after 24 hr.; type: ADME, organism-based; conditions: in vivo, iv
Mus musculus [7] = experiment: Biodistribution was studied by injecting intravenously into C57B1/6 mice bearing subcutaneously transplanted B16 muscle after 1 hr.; type: ADME, organism-based, Muscle tissue; conditions: in vivo, iv
Mus musculus [8] = experiment: Biodistribution was studied by injecting intravenously into C57B1/6 mice bearing subcutaneously transplanted B16 lung after 24 hr.; type: ADME, organism-based; conditions: in vivo, iv
Mus musculus [9] = experiment: Biodistribution was studied by injecting intravenously into C57B1/6 mice bearing subcutaneously transplanted B16 liver after 6 hr.; type: ADME, organism-based; conditions: in vivo, iv
Mus musculus [10] = experiment: Biodistribution was studied by injecting intravenously into C57B1/6 mice bearing subcutaneously transplanted B16 blood after 6 hr.; type: ADME, organism-based; conditions: in vivo, iv
Mus musculus [11] = experiment: Biodistribution was studied by injecting intravenously into C57B1/6 mice bearing subcutaneously transplanted B16 lung after 6 hr.; type: ADME, organism-based; conditions: in vivo, iv
Mus musculus [12] = experiment: Biodistribution was studied by injecting intravenously into C57B1/6 mice bearing subcutaneously transplanted B16 muscle after 24 hr.; type: ADME, organism-based, Muscle tissue; conditions: in vivo, iv
Mus musculus [13] = experiment: Biodistribution was studied by injecting intravenously into C57B1/6 mice bearing subcutaneously transplanted B16 lung after 1 hr.; type: ADME, organism-based; conditions: in vivo, iv
Mus musculus [14] = experiment: Biodistribution was studied by injecting intravenously into C57B1/6 mice bearing subcutaneously transplanted B16 spleen after 24 hr.; type: ADME, organism-based; conditions: in vivo, iv
Mus musculus [15] = experiment: Biodistribution was studied by injecting intravenously into C57B1/6 mice bearing subcutaneously transplanted B16 kidney after 24 hr.; type: ADME, organism-based; conditions: in vivo, iv
Mus musculus [16] = experiment: Biodistribution was studied by injecting intravenously into C57B1/6 mice bearing subcutaneously transplanted B16 heart after 24 hr.; type: ADME, organism-based; conditions: in vivo, iv
Mus musculus [17] = experiment: Biodistribution was studied by injecting intravenously into C57B1/6 mice bearing subcutaneously transplanted B16 […] after 6 hr.; type: ADME, organism-based; conditions: in vivo, iv
Mus musculus [18] = experiment: Biodistribution was studied by injecting intravenously into C57B1/6 mice bearing subcutaneously transplanted B16 brain after 1 hr.; type: ADME, organism-based; conditions: in vivo, iv
[19] = The lipophilicity was measured in an octanol/water system at pH 7.4.; type: physicochemical
Procedure, shortened: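 HPLC-purified no-carrier-added radioiodinated benzamide was added to 0.067 M phosphate buffer at pH 7.4 with an equal volume of 1-octanol. The mixture was vortexed to equilibrium, centrifuged and the phases separated. Each phase was γ-counted, with log P = log(cpm octanol/cpm buffer).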

Mus musculus [20] = experiment: Biodistribution was studied by injecting intravenously into C57B1/6 mice bearing subcutaneously transplanted B16 heart after 6 hr.; type: ADME, organism-based; conditions: in vivo, iv
Mus musculus [21] = experiment: Biodistribution was studied by injecting intravenously into C57B1/6 mice bearing subcutaneously transplanted B16 kidney after 1 hr.; type: ADME, organism-based; conditions: in vivo, iv
Mus musculus [22] = experiment: Biodistribution was studied by injecting intravenously into C57B1/6 mice bearing subcutaneously transplanted B16 heart after 1 hr.; type: ADME, organism-based; conditions: in vivo, iv
Mus musculus [23] = experiment: Biodistribution was studied by injecting intravenously into C57B1/6 mice bearing subcutaneously transplanted B16 brain after 24 hr.; type: ADME, organism-based; conditions: in vivo, iv
Mus musculus [24] = experiment: Biodistribution was studied by injecting intravenously into C57B1/6 mice bearing subcutaneously transplanted B16 blood after 24 hr; type: ADME, organism-based; conditions: in vivo, iv
Mus musculus [25] = experiment: Biodistribution was studied by injecting intravenously into C57B1/6 mice bearing subcutaneously transplanted B16 melanoma after 1 hr.; type: ADME, organism-based; conditions: in vivo, iv
Mus musculus [26] = experiment: Biodistribution was studied by injecting intravenously into C57B1/6 mice bearing subcutaneously transplanted B16 melanoma after 6 hr.; type: ADME, organism-based; conditions: in vivo, iv
Mus musculus [27] = experiment: Biodistribution was studied by injecting intravenously into C57B1/6 mice bearing subcutaneously transplanted B16 spleen after 1 hr.; type: ADME, organism-based; conditions: in vivo, iv
Mus musculus [28] = experiment: Biodistribution was studied by injecting intravenously into C57B1/6 mice bearing subcutaneously transplanted B16 melanoma after 24 hr.; type: ADME, organism-based; conditions: in vivo, iv
Mus musculus [29] = experiment: (§1) Amount of urinary radioactivity collected within 4 hr after iv injection into C57B1/6 mice was analyzed by RP-HPLC.; type: ADME, organism-based, Urine; conditions: in vivo
B16 [30] = experiment: Binding of radioiodinated compound in B16 cells as a function of specific activity for melanoma at 1 hr after injecting at 1.5(umol/mouse).; type: functional
Procedure, shortened: (§2)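 C57Bl/6 mice carried subcutaneous B16 melanoma. Melanoma and blood radioactivity were measured by γ-counting at 1 or 6 h and expressed as % ID/g (mean, n = 3).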

B16 [31] = experiment: Binding of radioiodinated compound in B16 cells as a function of specific activity for blood at 6 hr after injecting at 1.8*10e-6 (uMol/mouse).; type: functional; procedure, shortened: as §2
[32] = Selectivity parameter calculated as the mean of 8 melanoma / non target tissue ratio at 1 hr postinjection; type: functional
Procedure, shortened: (§3)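 Tissue radioactivity was γ-counted as % ID/g. Selectivity (M/NTT) is the mean of the 8 melanoma/nontarget tissue ratios: blood, heart, lung, spleen, liver, kidney, muscle and brain. n = 3.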

B16 [33] = experiment: Binding of radioiodinated compound in B16 cells as a function of specific activity for melanoma at 6 hr after injecting at 1.8*10e-6 (uMol/mouse).; type: functional; procedure, shortened: as §2
B16 [34] = experiment: Binding of radioiodinated compound in B16 cells as a function of specific activity for blood at 1 hr after injecting at 1.5*10e-3 (uMol/mouse).; type: functional; procedure, shortened: as §2
B16 [35] = experiment: Binding of radioiodinated compound in B16 cells as a function of specific activity for blood at 1 hr after injecting at 1.8*10e-6 (uMol/mouse).; type: functional; procedure, shortened: as §2
B16 [36] = experiment: Binding of radioiodinated compound in B16 cells as a function of specific activity for melanoma at 6 hr after injecting at 1.5*10e-3 (uMol/mouse).; type: functional; procedure, shortened: as §2
B16 [37] = experiment: Binding of radioiodinated compound in B16 cells as a function of specific activity for blood at 1 hr after injecting at 1.5(umol/mouse).; type: functional; procedure, shortened: as §2
B16 [38] = experiment: Binding of radioiodinated compound in B16 cells as a function of specific activity for melanoma after 1 hr injecting at 1.8*10e-6 (uMol/mouse).; type: functional; procedure, shortened: as §2
B16 [39] = experiment: Binding of radioiodinated compound in B16 cells as a function of specific activity for blood at 6 hr after injecting at 1.5(umol/mouse).; type: functional; procedure, shortened: as §2
B16 [40] = experiment: Binding of radioiodinated compound in B16 cells as a function of specific activity for blood at 6 hr after injecting at 1.5*10e-3 (uMol/mouse); type: functional; procedure, shortened: as §2
B16 [41] = experiment: Binding of radioiodinated compound in B16 cells as a function of specific activity for melanoma at 6 hr after injecting at 1.5(umol/mouse).; type: functional; procedure, shortened: as §2
[42] = Selectivity parameter calculated as the mean of 8 melanoma / non target tissue ratio at 6 hr postinjection; type: functional; procedure, shortened: as §3
B16 [43] = experiment: Binding of radioiodinated compound in B16 cells as a function of specific activity for melanoma at 1 hr after injecting at 1.5*10e-3 (uMol/mouse).; type: functional; procedure, shortened: as §2
Mus musculus [44] = experiment: as §1; type: functional, Urine

| Compound | ID/g (Mus musculus [1]) | ID/g (Mus musculus [2]) | ID/g (Mus musculus [3]) | ID/g (Mus musculus [4]) | ID/g (Mus musculus [5]) | ID/g (Mus musculus [7]) | ID/g (Mus musculus [9]) | ID/g (Mus musculus [10]) | ID/g (Mus musculus [11]) | ID/g (Mus musculus [13]) | ID/g (Mus musculus [17]) | ID/g (Mus musculus [18]) | logD [19] | ID/g (Mus musculus [20]) | ID/g (Mus musculus [21]) | ID/g (Mus musculus [22]) | ID/g (Mus musculus [25]) | ID/g (Mus musculus [26]) | ID/g (Mus musculus [27]) | ID (Mus musculus [29]) | other results |
| --- | --- | --- | --- | --- | --- | --- | --- | --- | --- | --- | --- | --- | --- | --- | --- | --- | --- | --- | --- | --- | --- |
| CCN(CC)CCNC(=O)c1cc(I)c(NC(C)=O)cc1OC | 1.97% | 0.44% | 8.03% | 0.19% | 3.3% | 1.37% | 9.86% | 2.56% | 3.02% | 5.53% | 2.09% | 0.62% | 1.78 | 1.05% | 5.09% | 2.1% | 21.87% | 23.32% | 6.55% | 16% | ID/g (Mus musculus [6]): 3.72%; ID/g (Mus musculus [8]): 0.25%; ID/g (Mus musculus [12]): 0.03%; ID/g (Mus musculus [14]): 0.17%; ID/g (Mus musculus [15]): 0.4%; ID/g (Mus musculus [16]): 0.09%; ID/g (Mus musculus [23]): 0.02%; ID/g (Mus musculus [24]): 0.21%; ID/g (Mus musculus [28]): 16.06% |
| CCN(CC)CCNC(=O)c1ccc(OC)c(I)c1 | 0.17% | 0.03% | 2.62% | 0.01% | 0.2% | 0.19% | 0.29% | 0.04% | 0.09% | 0.69% | 0.05% | 0.1% | 1.13 | 0.05% | 0.93% | 0.25% | 6.5% | 4.14% | 0.39% | 82% | ID/g (B16 [30]): 5.41%; ID/g (B16 [31]): 0.04%; Ratio [32]: 24; ID/g (B16 [33]): 4.14%; ID/g (B16 [34]): 1.03%; ID/g (B16 [35]): 0.2%; ID/g (B16 [36]): 5.27%; ID/g (B16 [37]): 0.78%; ID/g (B16 [38]): 6.5%; ID/g (B16 [39]): 0.29%; ID/g (B16 [40]): 0.24%; ID/g (B16 [41]): 3.72%; Ratio [42]: 129; ID/g (B16 [43]): 4.86% |
| CCN(CC)CCNC(=O)c1ccc(NC(C)=O)c(I)c1 | 1.22% | 0.44% | 4.05% | 0.09% | 6.5% | 1.81% | 0.77% | 1.51% | 1.82% | 7.98% | 1.39% | 0.48% | 1.34 | 0.58% | 6.46% | 3.19% | 6.21% | 1.2% | 5.62% |  |  |
| CCN(CC)CCNC(=O)c1ccc(I)cc1 |  |  |  |  |  |  |  |  |  |  |  |  |  |  |  |  |  |  |  |  | ID/g (B16 [30]): 11.6%; ID/g (B16 [31]): 0.17%; ID/g (B16 [33]): 9.32%; ID/g (B16 [34]): 1.06%; ID/g (B16 [35]): 0.65%; ID/g (B16 [36]): 15.5%; ID/g (B16 [37]): 1.04%; ID/g (B16 [38]): 5.67%; ID/g (B16 [39]): 0.1%; ID (Mus musculus [44]): 66%; ID/g (B16 [40]): 0.15%; ID/g (B16 [41]): 14.6%; ID/g (B16 [43]): 10% |
